# ChEMBL document CHEMBL5236607, “Membrane-Active Cyclic Amphiphilic Peptides: Broad-Spectrum Antibacterial Activity Alone and in Combination with Antibiotics” (J Med Chem, 2022)
# Peptide text beside a SMILES is read from it.
# How the values were obtained:
# Type in all cases: functional
# Escherichia coli [1] = test: Synergistic antibacterial activity against Escherichia coli ATCC 25922 fractional inhibitory concentration index incubated for 24 hrs in presence of polymyxin B by checkerboard assay
# In short: (§1)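 Checkerboard assay in MH broth. Inoculum from an LB overnight culture set to 0.5 McFarland and diluted 1/150. […] Each agent was also titrated alone. Incubation 24 h at 37 °C. FIC = combination MIC/individual MIC; FICI = sum of the FICs. Triplicate.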
# Staphylococcus aureus [2] = test: Synergistic antibacterial activity against methicillin resistant Staphylococcus aureus ATCC BAA-1556 assessed as fractional inhibitory concentration index incubated for 24 hrs in presence of tetracycline by checkerboard assay
# In short: (§2)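 Checkerboard assay. Inoculum from an LB overnight culture at 0.5 McFarland, diluted 1/150 in MH media. […] Incubated 37 °C for 24 h. FICI = MIC combination/MIC alone summed over both agents. Triplicate.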
# Staphylococcus aureus [3] = test: Synergistic antibacterial activity against methicillin resistant Staphylococcus aureus ATCC BAA-1556 fractional inhibitory concentration index incubated for 24 hrs in presence of vancomycin by checkerboard assay; in short: as §2
# Staphylococcus aureus [4] = test: Synergistic antibacterial activity against methicillin resistant Staphylococcus aureus ATCC BAA-1556 incubated for 24 hrs in presence of clindamycin by checkerboard assay; in short: as §2
# Staphylococcus aureus [5] = test: Synergistic antibacterial activity against methicillin resistant Staphylococcus aureus ATCC BAA-1556 fractional inhibitory concentration incubated for 24 hrs in presence of vancomycin by checkerboard assay; in short: as §2
# Escherichia coli [6] = test: Synergistic antibacterial activity against Escherichia coli ATCC 25922 fractional inhibitory concentration incubated for 24 hrs in presence of levofloxacin by checkerboard assay; in short: as §1
# Klebsiella pneumoniae [7] = test: Synergistic antibacterial activity against Klebsiella pneumoniae ATCC BAA-1705 fractional inhibitory concentration incubated for 24 hrs in presence of daptomycin by checkerboard assay; in short: as §1
# Pseudomonas aeruginosa [8] = test: Synergistic antibacterial activity against Pseudomonas aeruginosa ATCC […] incubated for 24 hrs in presence of Ciprofloxacin by checkerboard assay
# Klebsiella pneumoniae [9] = test: Synergistic antibacterial activity against Klebsiella pneumoniae ATCC BAA-1705 assessed as fractional inhibitory concentration incubated for 24 hrs in presence of tobramycin by checkerboard assay; in short: as §1
# Klebsiella pneumoniae [10] = test: Synergistic antibacterial activity against Klebsiella pneumoniae ATCC BAA-1705 fractional inhibitory concentration incubated for 24 hrs in presence of kanamycin by checkerboard assay; in short: as §1
# Pseudomonas aeruginosa [11] = test: Synergistic antibacterial activity against Pseudomonas aeruginosa ATCC […] fractional inhibitory concentration index incubated for 24 hrs in presence of levofloxacin by checkerboard assay
# Escherichia coli [12] = test: Synergistic antibacterial activity against Escherichia coli ATCC 25922 fractional inhibitory concentration incubated for 24 hrs in presence of polymyxin B by checkerboard assay; in short: as §1
# Escherichia coli [13] = test: Synergistic antibacterial activity against Escherichia coli ATCC 25922 incubated for 24 hrs in presence of tetracycline by checkerboard assay; in short: as §1
# Staphylococcus aureus [14] = test: Synergistic antibacterial activity against methicillin resistant Staphylococcus aureus ATCC BAA-1556 incubated for 24 hrs in presence of tetracycline by checkerboard assay; in short: as §2
# Pseudomonas aeruginosa [15] = test: Synergistic antibacterial activity against Pseudomonas aeruginosa ATCC […] fractional inhibitory concentration incubated for 24 hrs in presence of meropenem by checkerboard assay
# Pseudomonas aeruginosa [16] = test: Synergistic antibacterial activity against Pseudomonas aeruginosa ATCC […] fractional inhibitory concentration incubated for 24 hrs in presence of metronidazole by checkerboard assay
# Escherichia coli [17] = test: Synergistic antibacterial activity against Escherichia coli ATCC 25922 fractional inhibitory concentration index incubated for 24 hrs in presence of vancomycin by checkerboard assay; in short: as §2
# Staphylococcus aureus [18] = test: Synergistic antibacterial activity against methicillin resistant Staphylococcus aureus ATCC BAA-1556 incubated for 24 hrs in presence of vancomycin by checkerboard assay; in short: as §2
# Klebsiella pneumoniae [19] = test: Synergistic antibacterial activity against Klebsiella pneumoniae ATCC BAA-1705 fractional inhibitory concentration index incubated for 24 hrs in presence of Ciprofloxacin by checkerboard assay; in short: as §1
# Pseudomonas aeruginosa [20] = test: Synergistic antibacterial activity against Pseudomonas aeruginosa ATCC […] fractional inhibitory concentration incubated for 24 hrs in presence of kanamycin by checkerboard assay; in short: as §2
# Pseudomonas aeruginosa [21] = test: Synergistic antibacterial activity against Pseudomonas aeruginosa ATCC […] fractional inhibitory concentration index incubated for 24 hrs in presence of daptomycin by checkerboard assay
# Pseudomonas aeruginosa [22] = test: Synergistic antibacterial activity against Pseudomonas aeruginosa ATCC […] fractional inhibitory concentration index incubated for 24 hrs in presence of meropenem by checkerboard assay
# Escherichia coli [23] = test: Synergistic antibacterial activity against Escherichia coli ATCC 25922 incubated for 24 hrs in presence of polymyxin B by checkerboard assay; in short: as §1
# Escherichia coli [24] = test: Synergistic antibacterial activity against Escherichia coli ATCC 25922 fractional inhibitory concentration incubated for 24 hrs in presence of vancomycin by checkerboard assay; in short: as §1
# Staphylococcus aureus [25] = test: Synergistic antibacterial activity against methicillin resistant Staphylococcus aureus ATCC BAA-1556 assessed as fractional inhibitory concentration index incubated for 24 hrs in presence of clindamycin by checkerboard assay; in short: as §2
# Staphylococcus aureus [26] = test: Synergistic antibacterial activity against methicillin resistant Staphylococcus aureus ATCC BAA-1556 fractional inhibitory concentration incubated for 24 hrs in presence of metronidazole by checkerboard assay; in short: as §2
# Escherichia coli [27] = test: Synergistic antibacterial activity against Escherichia coli ATCC 25922 fractional inhibitory concentration index incubated for 24 hrs in presence of levofloxacin by checkerboard assay; in short: as §1
# Klebsiella pneumoniae [28] = test: Synergistic antibacterial activity against Klebsiella pneumoniae ATCC BAA-1705 assessed as fractional inhibitory concentration index incubated for 24 hrs in presence of tobramycin by checkerboard assay; in short: as §1
# Staphylococcus aureus [29] = test: Synergistic antibacterial activity against methicillin resistant Staphylococcus aureus ATCC BAA-1556 incubated for 24 hrs in presence of tobramycin by checkerboard assay; in short: as §2
# Klebsiella pneumoniae [30] = test: Synergistic antibacterial activity against Klebsiella pneumoniae ATCC BAA-1705 fractional inhibitory concentration index incubated for 24 hrs in presence of clindamycin by checkerboard assay; in short: as §1
# Klebsiella pneumoniae [31] = test: Synergistic antibacterial activity against Klebsiella pneumoniae ATCC BAA-1705 assessed as fractional inhibitory concentration index incubated for 24 hrs in presence of tetracycline by checkerboard assay; in short: as §1
# Klebsiella pneumoniae [32] = test: Synergistic antibacterial activity against Klebsiella pneumoniae ATCC BAA-1705 fractional inhibitory concentration index incubated for 24 hrs in presence of polymyxin B by checkerboard assay
# Pseudomonas aeruginosa [33] = test: Synergistic antibacterial activity against Pseudomonas aeruginosa ATCC […] fractional inhibitory concentration index incubated for 24 hrs in presence of vancomycin by checkerboard assay
# Staphylococcus aureus [34] = test: Synergistic antibacterial activity against methicillin resistant Staphylococcus aureus ATCC BAA-1556 assessed as fractional inhibitory concentration incubated for 24 hrs in presence of tetracycline by checkerboard assay; in short: as §2
# Pseudomonas aeruginosa [35] = test: Synergistic antibacterial activity against Pseudomonas aeruginosa ATCC […] fractional inhibitory concentration incubated for 24 hrs in presence of Ciprofloxacin by checkerboard assay
# Klebsiella pneumoniae [36] = test: Synergistic antibacterial activity against Klebsiella pneumoniae ATCC BAA-1705 fractional inhibitory concentration index incubated for 24 hrs in presence of metronidazole by checkerboard assay
# Staphylococcus aureus [37] = test: Synergistic antibacterial activity against methicillin resistant Staphylococcus aureus ATCC BAA-1556 fractional inhibitory concentration index incubated for 24 hrs in presence of Ciprofloxacin by checkerboard assay; in short: as §2
Structure (SMILES),fractional inhibitory concentration index (FICI) (Escherichia coli [1]),fractional inhibitory concentration index (FICI) (Staphylococcus aureus [2]),fractional inhibitory concentration index (FICI) (Staphylococcus aureus [3]),MIC (Staphylococcus aureus [4]),FIC (Staphylococcus aureus [5]),FIC (Escherichia coli [6]),FIC (Klebsiella pneumoniae [7]),MIC (Pseudomonas aeruginosa [8]),FIC (Klebsiella pneumoniae [9]),FIC (Klebsiella pneumoniae [10]),fractional inhibitory concentration index (FICI) (Pseudomonas aeruginosa [11]),FIC (Escherichia coli [12]),MIC (Escherichia coli [13]),MIC (Staphylococcus aureus [14]),FIC (Pseudomonas aeruginosa [15]),FIC (Pseudomonas aeruginosa [16]),fractional inhibitory concentration index (FICI) (Escherichia coli [17]),MIC (Staphylococcus aureus [18]),fractional inhibitory concentration index (FICI) (Klebsiella pneumoniae [19]),FIC (Pseudomonas aeruginosa [20]),further results
N=C(N)NCCC[C@@H]1NC(=O)[C@H](CCCNC(=N)N)NC(=O)[C@H](CCCNC(=N)N)NC(=O)[C@H](Cc2c[nH]c3ccccc23)NC(=O)[C@H](Cc2c[nH]c3ccccc23)NC(=O)[C@H](Cc2c[nH]c3ccccc23)NC(=O)[C@H](Cc2c[nH]c3ccccc23)NC(=O)[C@H](CCCNC(=N)N)NC(=O)[C@H](CCCNC(=N)N)NC1=O,0.375,0.5,0.75,0.0312 µg/mL,0.5,0.125,0.0156,0.125 µg/mL,0.125,0.125,0.375,0.125,1 µg/mL,0.0625 µg/mL,0.125,0.25,0.531,0.5 µg/mL,0.313,0.0313,fractional inhibitory concentration index (FICI) (Pseudomonas aeruginosa [21]): 0.313; fractional inhibitory concentration index (FICI) (Pseudomonas aeruginosa [22]): 0.375; MIC (Escherichia coli [23]): 0.25 µg/mL; FIC (Escherichia coli [24]): 0.0313; fractional inhibitory concentration index (FICI) (Staphylococcus aureus [25]): 0.499; FIC (Staphylococcus aureus [26]): 0.063; fractional inhibitory concentration index (FICI) (Escherichia coli [27]): 0.375; fractional inhibitory concentration index (FICI) (Klebsiella pneumoniae [28]): 0.375; MIC (Staphylococcus aureus [29]): 0.125 µg/mL; fractional inhibitory concentration index (FICI) (Klebsiella pneumoniae [30]): 0.254; fractional inhibitory concentration index (FICI) (Klebsiella pneumoniae [31]): 0.375; fractional inhibitory concentration index (FICI) (Klebsiella pneumoniae [32]): 0.375; fractional inhibitory concentration index (FICI) (Pseudomonas aeruginosa [33]): 0.313; FIC (Staphylococcus aureus [34]): 0.25; FIC (Pseudomonas aeruginosa [35]): 0.25; fractional inhibitory concentration index (FICI) (Klebsiella pneumoniae [36]): 0.281; fractional inhibitory concentration index (FICI) (Staphylococcus aureus [37]): 0.625
N=C(N)NCCC[C@@H]1NC(=O)[C@H](CCCNC(=N)N)NC(=O)[C@H](CCCNC(=N)N)NC(=O)[C@H](CCCNC(=N)N)NC(=O)[C@H](Cc2c[nH]c3ccccc23)NC(=O)[C@H](Cc2c[nH]c3ccccc23)NC(=O)[C@H](Cc2c[nH]c3ccccc23)NC(=O)[C@H](Cc2c[nH]c3ccccc23)NC(=O)[C@H](CCCNC(=N)N)NC(=O)[C@H](CCCNC(=N)N)NC1=O (cyclo(RRRRRRWWWW)),0.313,0.5,0.5,0.031 µg/mL,0.25,0.125,0.125,0.125 µg/mL,0.25,0.25,0.375,0.063,0.5 µg/mL,0.0625 µg/mL,0.25,0.125,0.563,0.25 µg/mL,0.313,0.0156,fractional inhibitory concentration index (FICI) (Pseudomonas aeruginosa [21]): 0.516; fractional inhibitory concentration index (FICI) (Pseudomonas aeruginosa [22]): 0.5; MIC (Escherichia coli [23]): 0.125 µg/mL; FIC (Escherichia coli [24]): 0.063; fractional inhibitory concentration index (FICI) (Staphylococcus aureus [25]): 0.498; FIC (Staphylococcus aureus [26]): 0.063; fractional inhibitory concentration index (FICI) (Escherichia coli [27]): 0.375; fractional inhibitory concentration index (FICI) (Klebsiella pneumoniae [28]): 0.5; MIC (Staphylococcus aureus [29]): 0.0625 µg/mL; fractional inhibitory concentration index (FICI) (Klebsiella pneumoniae [30]): 0.266; fractional inhibitory concentration index (FICI) (Klebsiella pneumoniae [31]): 0.375; fractional inhibitory concentration index (FICI) (Klebsiella pneumoniae [32]): 0.281; fractional inhibitory concentration index (FICI) (Pseudomonas aeruginosa [33]): 0.531; FIC (Staphylococcus aureus [34]): 0.25; FIC (Pseudomonas aeruginosa [35]): 0.25; fractional inhibitory concentration index (FICI) (Klebsiella pneumoniae [36]): 0.313; fractional inhibitory concentration index (FICI) (Staphylococcus aureus [37]): 0.75
